Reference: ChEMBL document CHEMBL3259668, “Synthesis of N-benzenesulfonamide-1H-pyrazoles bearing arylsulfonyl moiety: novel celecoxib analogs as potent anti-inflammatory agents” (Eur J Med Chem, 2014)

Tests used:
Rattus norvegicus [1] = assay: Antiinflammatory activity in ip dosed Sprague-Dawley rat assessed as inhibition of carrageenan-induced foot paw edema after 1 hr by plethysmometer analysis; assay type: functional; conditions: Sprauge-Dawley
Summary of the method: (§1)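 Rats fasted at least 16 h with free access to water. Compounds were given as a suspension in 0.5% methyl cellulose, with a vehicle-only negative control group. Paw volume was measured by water displacement on a plethysmometer before and after treatment. Inhibition (%) = (1 − D/C) × 100, where D and C are the paw-volume changes in treated and control groups.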

Rattus norvegicus [2] = assay: Antiinflammatory activity in ip dosed Sprague-Dawley rat assessed as inhibition of carrageenan-induced foot paw edema after 2 hrs by plethysmometer analysis; assay type: functional; conditions: Sprauge-Dawley; summary of the method: as §1
Rattus norvegicus [3] = assay: Antiinflammatory activity in ip dosed Sprague-Dawley rat assessed as inhibition of carrageenan-induced foot paw edema after 3 hrs by plethysmometer analysis; assay type: functional; conditions: Sprauge-Dawley; summary of the method: as §1
[4] = Toxicity in ip dosed mouse assessed as behavioral changes and death during observation up to 72 hrs; assay type: organism-based; conditions: in vivo
Summary of the method: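 Male mice in groups, given test compounds intraperitoneally at various doses. Watched continuously for up to 6 h, then kept under observation for 72 h, recording all behavioural changes and deaths. Percentage of deaths at each dose was converted to probits to calculate LD50 (mM/kg).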

[5] = target: T1, Prostaglandin G/H synthase 1 (Ovis aries) (UniProt P05979); assay: Inhibition of ovine COX1 at 5 uM
T1 sequence (whole entry): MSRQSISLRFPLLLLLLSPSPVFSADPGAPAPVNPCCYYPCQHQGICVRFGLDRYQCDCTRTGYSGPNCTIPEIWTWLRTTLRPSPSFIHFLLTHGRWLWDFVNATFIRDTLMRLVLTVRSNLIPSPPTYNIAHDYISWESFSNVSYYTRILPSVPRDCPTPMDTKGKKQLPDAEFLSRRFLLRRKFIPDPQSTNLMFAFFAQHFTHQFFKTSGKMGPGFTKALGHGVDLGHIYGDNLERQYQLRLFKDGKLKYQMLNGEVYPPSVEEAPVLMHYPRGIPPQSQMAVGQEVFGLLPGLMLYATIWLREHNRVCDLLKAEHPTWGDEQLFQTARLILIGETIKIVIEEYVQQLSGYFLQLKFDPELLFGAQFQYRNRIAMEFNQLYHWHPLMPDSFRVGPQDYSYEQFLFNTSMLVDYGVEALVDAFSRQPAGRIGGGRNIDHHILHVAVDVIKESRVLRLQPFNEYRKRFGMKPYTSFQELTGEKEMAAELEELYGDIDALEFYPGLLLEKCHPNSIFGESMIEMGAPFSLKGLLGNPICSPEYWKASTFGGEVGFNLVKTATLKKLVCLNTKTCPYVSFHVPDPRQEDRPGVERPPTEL

Ovis aries = organism: Ovis aries; assay: Selectivity index, ratio of ovine COX2 to ovine COX1
Mus musculus [6] = assay: Analgesic activity in ip dosed albino Swiss mouse after 0.5 hrs by hot plate test; assay type: functional
Summary of the method: (§2)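 Mice given a single intraperitoneal dose of test compound (5-200 mg/kg). Reaction time on the hot plate was measured before treatment as the control and again at 15, 30, 60 and 120 min after injection, with a 60 s cut-off. Each animal served as its own control.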

Mus musculus [7] = assay: Analgesic activity in ip dosed albino Swiss mouse after 1 hr by hot plate test; assay type: functional; summary of the method: as §2
Mus musculus [8] = assay: Analgesic activity in ip dosed albino Swiss mouse after 2 hrs by hot plate test; assay type: functional; summary of the method: as §2
Rattus norvegicus [9] = assay: Gastrointestinal toxicity in albino rat assessed as ulcer index at 100 umol/kg, po qd for 3 days measured 6 hrs after last dose; conditions: in vivo, 100 µmol/kg

| Compound | ED50 (Rattus norvegicus [1]) [µM/kg] | ED50 (Rattus norvegicus [2]) [µM/kg] | ED50 (Rattus norvegicus [3]) [µM/kg] | LD50 at 72 h [4] [µmol/kg] | inhibition [5] [%] | Selectivity Index (Ovis aries) | ED50 (Mus musculus [6]) [µM/kg] | ED50 (Mus musculus [7]) [µM/kg] | ED50 (Mus musculus [8]) [µM/kg] | UI (Rattus norvegicus [9]) |
| --- | --- | --- | --- | --- | --- | --- | --- | --- | --- | --- |
| CC(=O)c1nn(-c2ccc(S(N)(=O)=O)cc2)c(-c2ccc(C)cc2)c1S(=O)(=O)c1ccccc1 | 112 | 102 | 95 | 10100 | 18 | 1.83 | 50 | 147 | 147 | 2.25 |
| O=C(CS(=O)(=O)c1ccccc1)c1ccc(Br)cc1 | 550 | 350 | 327 | 12400 |  |  | 218 | 318 | 318 |  |
| Cc1ccc(C(=O)CS(=O)(=O)c2ccccc2)cc1 | 145 | 137 | 133 | 14300 |  |  | 168 | 408 | 434 |  |
| O=C(CS(=O)(=O)c1ccccc1)c1ccccc1 | 238 | 232 | 242 | 19700 |  |  | 250 | 158 | 145 |  |
| CC(=O)c1nn(-c2ccc(S(N)(=O)=O)cc2)c(-c2ccc(Br)cc2)c1S(=O)(=O)c1ccc(C)cc1 | 75 | 54 | 51 | 7100 | 3 | 13 | 69 | 195 | 204 | 0.98 |
| Cc1ccc(-c2cc(C(F)(F)F)nn2-c2ccc(S(N)(=O)=O)cc2)cc1 [CELECOXIB] | 89 | 89 | 86 | 9800 |  |  | 156 | 72 | 70 | 0.92 |
| O=S(=O)(C/C(=N/O)c1ccccc1)c1ccccc1 | 285 | 245 | 256 | 17400 |  |  | 320 | 265 | 244 |  |
| Cc1ccc(/C(CS(=O)(=O)c2ccccc2)=N\O)cc1 | 271 | 238 | 237 | 9000 |  |  | 212 | 203 | 200 |  |
| Cc1ccc(S(=O)(=O)CC(=O)c2ccc(Br)cc2)cc1 | 213 | 213 | 200 | 12700 |  |  | 73 | 69 | 66 |  |
| Cc1ccc(/C(CS(=O)(=O)c2ccccc2)=N\Nc2ccccc2)cc1 | 280 | 181 | 169 | 11500 |  |  | 220 | 260 | 288 |  |
| CC(=O)c1nn(-c2ccc(S(N)(=O)=O)cc2)c(-c2ccccc2)c1S(=O)(=O)c1ccccc1 | 363 | 376 | 372 | 10100 |  |  | 311 | 261 | 261 |  |
| CC(=O)c1nn(-c2ccc(S(N)(=O)=O)cc2)c(-c2ccc(Br)cc2)c1S(=O)(=O)c1ccccc1 | 87 | 64 | 68 | 7100 | 34 | 0.79 | 57 | 81 | 80 | 2.86 |
| O=S(=O)(C/C(=N/Nc1ccccc1)c1ccccc1)c1ccccc1 | 270 | 248 | 256 | 14600 |  |  | 285 | 319 | 345 |  |
